Active and inactive are the calls of the source. The calls are words filed in the database; no cut-off is given here.
Legend:
RXF 393 = test: Growth inhibition of human RXF393 cells assessed as cell growth at 1 nM relative to untreated control; type: functional; settings: read-out: Activity
TK-10 [1] = test: Growth inhibition of human TK10 cells assessed as cell growth at 1 nM relative to untreated control; type: functional; settings: read-out: Activity
HOP-92 [2] = test: Growth inhibition of human HOP92 cells; type: functional
Method in brief: (§1)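 Run externally at the National Cancer Institute as a 59-cell-line panel screen, with concentrations up to 100 μM. Growth was scored relative to control, where negative growth or total cell kill was possible. Data are in the Supporting Information.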

A498 = test: Growth inhibition of human A498 cells assessed as cell growth at 1 uM relative to untreated control; type: functional; settings: read-out: Activity
MDA-MB-435 = test: Growth inhibition of human MDA-MB-435 cells assessed as cell growth at 1 uM relative to untreated control; type: functional; settings: read-out: Activity
OVCAR-3 = test: Growth inhibition of human OVCAR-3 cells assessed as cell growth at 1 nM relative to untreated control; type: functional; settings: read-out: Activity
SF-295 = test: Growth inhibition of human SF295 cells; type: functional
M14 = test: Growth inhibition of human M14 cells assessed as cell growth at 1 nM relative to untreated control; type: functional; settings: read-out: Activity
K562 = test: Growth inhibition of human K562 cells assessed as cell growth at 10 uM relative to untreated control; type: functional; settings: read-out: Activity
DU-145 [3] = test: Growth inhibition of human DU145 cells assessed as cell growth at 10 nM relative to untreated control; type: functional; settings: read-out: Activity; method in brief: as §1
A549 [4] = test: Growth inhibition of human A549 cells assessed as cell growth at 100 nM relative to untreated control; type: functional; settings: read-out: Activity
HT-29 [5] = test: Growth inhibition of human HT-29 cells assessed as cell growth at 10 uM relative to untreated control; type: functional; settings: read-out: Activity
LOX IMVI = test: Growth inhibition of human LOXIMVI cells assessed as cell growth at 1 nM relative to untreated control; type: functional; settings: read-out: Activity
HT-29 [6] = test: Growth inhibition of human HT-29 cells assessed as cell growth at 10 nM relative to untreated control; type: functional; settings: read-out: Activity
HCC 2998 [7] = test: Growth inhibition of human HCC2998 cells assessed as cell growth at 100 nM relative to untreated control; type: functional; settings: read-out: Activity; method in brief: as §1
OVCAR-4 [8] = test: Growth inhibition of human OVCAR4 cells assessed as cell growth at 10 nM relative to untreated control; type: functional; settings: read-out: Activity
OVCAR-4 [9] = test: Growth inhibition of human OVCAR4 cells; type: functional
UO-31 = test: Growth inhibition of human UO31 cells assessed as cell growth at 1 uM relative to untreated control; type: functional; settings: read-out: Activity
TK-10 [10] = test: Growth inhibition of human TK10 cells; type: functional
NCI-H226 [11] = test: Growth inhibition of human NCI-H226 cells assessed as cell growth at 1 uM relative to untreated control; type: functional; settings: read-out: Activity
HT-29 [12] = test: Growth inhibition of human HT-29 cells assessed as cell growth at 1 nM relative to untreated control; type: functional; settings: read-out: Activity
KM12 [13] = test: Growth inhibition of human KM12 cells assessed as cell growth at 1 uM relative to untreated control; type: functional; settings: read-out: Activity
TK-10 [14] = test: Growth inhibition of human TK10 cells assessed as cell growth at 100 nM relative to untreated control; type: functional; settings: read-out: Activity
HOP-92 [15] = test: Growth inhibition of human HOP92 cells assessed as cell growth at 10 nM relative to untreated control; type: functional; settings: read-out: Activity; method in brief: as §1
KM12 [16] = test: Growth inhibition of human KM12 cells assessed as cell growth at 1 nM relative to untreated control; type: functional; settings: read-out: Activity
PC-3 = test: Growth inhibition of human PC3 cells assessed as cell growth at 10 uM relative to untreated control; type: functional; settings: read-out: Activity
DU-145 [17] = test: Growth inhibition of human DU145 cells assessed as cell growth at 10 uM relative to untreated control; type: functional; settings: read-out: Activity; method in brief: as §1
SK-MEL-5 [18] = test: Growth inhibition of human SK-MEL-5 cells assessed as cell growth at 10 uM relative to untreated control; type: functional; settings: read-out: Activity
CCRF-CEM = test: Growth inhibition of human CCRF-CEM cells; type: functional
HCT-15 [19] = test: Growth inhibition of human HCT15 cells assessed as cell growth at 10 nM relative to untreated control; type: functional; settings: read-out: Activity; method in brief: as §1
DU-145 [20] = test: Growth inhibition of human DU145 cells; type: functional; method in brief: as §1
A549 [21] = test: Growth inhibition of human A549 cells assessed as cell growth at 1 uM relative to untreated control; type: functional; settings: read-out: Activity
NCI-H23 = test: Growth inhibition of human NCI-H23 cells assessed as cell growth at 1 uM relative to untreated control; type: functional; settings: read-out: Activity
Malme-3M = test: Growth inhibition of human MALME-3M cells assessed as cell growth at 10 uM relative to untreated control; type: functional; settings: read-out: Activity
[22] = target: DNA (cytosine-5)-methyltransferase 1 (Homo sapiens) (UniProt P26358); test: Inhibition of DNA methyltransferase activity in human PC3 cells at 2 uM after 3 days; type: cell-based; settings: PC-3
Method in brief: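 PC-3 cells in complete growth medium treated 3 days with compound, then harvested. Nuclear extracts prepared by kit protocol, and DNMT activity measured with a commercial DNMT activity kit against untreated cells. Mean of three independent experiments ± SEM.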

HCC 2998 [23] = test: Growth inhibition of human HCC2998 cells assessed as cell growth at 1 uM relative to untreated control; type: functional; settings: read-out: Activity; method in brief: as §1
SK-MEL-5 [24] = test: Growth inhibition of human SK-MEL-5 cells assessed as cell growth at 10 nM relative to untreated control; type: functional; settings: read-out: Activity
MDA-MB-231 = test: Growth inhibition of human MDA-MB-231 cells assessed as cell growth at 10 nM relative to untreated control; type: functional; settings: read-out: Activity
OVCAR-5 = test: Growth inhibition of human OVCAR5 cells assessed as cell growth at 1 uM relative to untreated control; type: functional; settings: read-out: Activity
786-0 = test: Growth inhibition of human 786-0 cells assessed as cell growth at 100 nM relative to untreated control; type: functional; settings: read-out: Activity
SR [25] = test: Growth inhibition of human SR cells assessed as cell growth at 10 uM relative to untreated control; type: functional; settings: read-out: Activity
HCT-15 [26] = test: Growth inhibition of human HCT15 cells assessed as cell growth at 10 uM relative to untreated control; type: functional; settings: read-out: Activity; method in brief: as §1
SR [27] = test: Growth inhibition of human SR cells assessed as cell growth at 1 uM relative to untreated control; type: functional; settings: read-out: Activity
SK-MEL-28 = test: Growth inhibition of human SK-MEL-28 cells assessed as cell growth at 10 nM relative to untreated control; type: functional; settings: read-out: Activity
NCI-H226 [28] = test: Growth inhibition of human NCI-H226 cells assessed as cell growth at 1 nM relative to untreated control; type: functional; settings: read-out: Activity
SNB-75 = test: Growth inhibition of human SNB75 cells assessed as cell growth at 10 uM relative to untreated control; type: functional; settings: read-out: Activity
ACHN = test: Growth inhibition of human ACHN cells assessed as cell growth at 1 nM relative to untreated control; type: functional; settings: read-out: Activity
[29] = read-out: LC50 (the source's name)

Sequence of DNA (cytosine-5)-methyltransferase 1 (Homo sapiens) (P26358 whole entry): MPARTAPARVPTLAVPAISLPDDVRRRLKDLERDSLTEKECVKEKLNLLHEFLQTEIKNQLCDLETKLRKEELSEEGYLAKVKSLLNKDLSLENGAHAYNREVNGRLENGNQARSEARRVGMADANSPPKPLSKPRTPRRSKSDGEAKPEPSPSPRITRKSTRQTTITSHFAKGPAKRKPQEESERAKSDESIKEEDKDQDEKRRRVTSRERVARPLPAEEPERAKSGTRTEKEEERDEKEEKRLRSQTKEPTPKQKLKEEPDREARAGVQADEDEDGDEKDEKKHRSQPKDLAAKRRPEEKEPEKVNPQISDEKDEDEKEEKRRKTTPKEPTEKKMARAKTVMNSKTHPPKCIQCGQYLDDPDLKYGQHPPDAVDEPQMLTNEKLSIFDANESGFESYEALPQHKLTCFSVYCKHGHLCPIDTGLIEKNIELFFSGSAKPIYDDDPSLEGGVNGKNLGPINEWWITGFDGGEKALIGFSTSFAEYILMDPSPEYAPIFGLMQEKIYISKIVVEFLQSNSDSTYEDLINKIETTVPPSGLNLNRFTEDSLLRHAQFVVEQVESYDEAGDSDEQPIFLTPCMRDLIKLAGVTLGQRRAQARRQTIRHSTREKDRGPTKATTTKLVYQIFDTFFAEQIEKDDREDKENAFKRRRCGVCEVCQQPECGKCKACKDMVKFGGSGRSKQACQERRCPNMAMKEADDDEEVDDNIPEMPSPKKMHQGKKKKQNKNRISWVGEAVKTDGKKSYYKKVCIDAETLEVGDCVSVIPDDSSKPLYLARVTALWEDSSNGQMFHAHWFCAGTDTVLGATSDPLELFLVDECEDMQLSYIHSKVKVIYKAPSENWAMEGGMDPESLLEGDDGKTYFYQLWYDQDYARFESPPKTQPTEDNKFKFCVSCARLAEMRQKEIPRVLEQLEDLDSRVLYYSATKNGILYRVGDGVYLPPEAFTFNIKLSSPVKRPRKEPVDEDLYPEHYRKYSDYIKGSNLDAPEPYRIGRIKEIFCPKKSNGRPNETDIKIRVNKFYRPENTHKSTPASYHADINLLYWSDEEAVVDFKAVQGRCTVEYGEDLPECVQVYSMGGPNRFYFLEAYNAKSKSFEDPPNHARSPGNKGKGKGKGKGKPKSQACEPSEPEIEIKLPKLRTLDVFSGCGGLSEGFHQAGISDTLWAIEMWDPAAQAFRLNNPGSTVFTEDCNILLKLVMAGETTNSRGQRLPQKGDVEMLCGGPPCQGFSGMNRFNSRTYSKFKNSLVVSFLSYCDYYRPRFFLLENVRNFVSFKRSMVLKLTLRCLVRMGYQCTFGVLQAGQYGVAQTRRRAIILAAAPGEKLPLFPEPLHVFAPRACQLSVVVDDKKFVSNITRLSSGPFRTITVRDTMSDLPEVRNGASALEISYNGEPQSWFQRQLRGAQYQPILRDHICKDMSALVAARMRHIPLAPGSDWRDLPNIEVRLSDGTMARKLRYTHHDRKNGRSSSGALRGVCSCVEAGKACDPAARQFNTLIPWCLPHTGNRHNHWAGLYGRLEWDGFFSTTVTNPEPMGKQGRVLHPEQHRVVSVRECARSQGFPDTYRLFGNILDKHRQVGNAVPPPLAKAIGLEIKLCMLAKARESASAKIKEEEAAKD

## COc1ccc2c(c1)[nH]c1c(C)c(OS(=O)(=O)c3cccc4c(N(C)C)cccc34)ccc12
RXF 393
  growth at 0.001 µM: 103%
TK-10 [1]
  growth at 0.001 µM: 97%
HOP-92 [2]
  GI50: 9.51 µM
  TGI: 94.8 µM
HOP-92 [2]; [29]
  CC50: > 100 µM
A498
  growth at 1 µM: 15%
MDA-MB-435
  growth at 1 µM: -5%
OVCAR-3
  growth at 0.001 µM: 100%
SF-295
  GI50: 3.4 µM
  TGI: > 100 µM
SF-295; [29]
  CC50: > 100 µM
M14
  growth at 0.001 µM: 102%
K562
  growth at 10 µM: 5%
DU-145 [3]
  growth at 0.01 µM: 107%
A549 [4]
  growth at 0.1 µM: 95%
HT-29 [5]
  growth at 10 µM: 8%
LOX IMVI
  growth at 0.001 µM: 95%
HT-29 [6]
  growth at 0.01 µM: 106%
HCC 2998 [7]
  growth at 0.1 µM: 78%
OVCAR-4 [8]
  growth at 0.01 µM: 92%
OVCAR-4 [9]
  GI50: 7.4 µM
  TGI: > 100 µM
OVCAR-4 [9]; [29]
  CC50: > 100 µM
UO-31
  growth at 1 µM: 54%
TK-10 [10]
  GI50: 9.19 µM
  TGI: > 100 µM
TK-10 [10]; [29]
  CC50: > 100 µM
NCI-H226 [11]
  growth at 1 µM: 51%
HT-29 [12]
  growth at 0.001 µM: 98%
KM12 [13]
  growth at 1 µM: 21%
TK-10 [14]
  growth at 0.1 µM: 107%
HOP-92 [15]
  growth at 0.01 µM: 96%
KM12 [16]
  growth at 0.001 µM: 110%
PC-3
  growth at 10 µM: 7%
DU-145 [17]
  growth at 10 µM: 2%
SK-MEL-5 [18]
  growth at 10 µM: -28%
CCRF-CEM
  GI50: 2.88 µM
  TGI: > 100 µM
CCRF-CEM; [29]
  CC50: > 100 µM
HCT-15 [19]
  growth at 0.01 µM: 92%
DU-145 [20]
  GI50: 3.54 µM
  TGI: > 100 µM
DU-145 [20]; [29]
  CC50: > 100 µM
A549 [21]
  growth at 1 µM: 31%
NCI-H23
  growth at 1 µM: 30%
Malme-3M
  growth at 10 µM: 12%
[22]
  Activity: Active
HCC 2998 [23]
  growth at 1 µM: 52%
SK-MEL-5 [24]
  growth at 0.01 µM: 86%
MDA-MB-231
  growth at 0.01 µM: 86%
OVCAR-5
  growth at 1 µM: 101%
786-0
  growth at 0.1 µM: 105%
SR [25]
  growth at 10 µM: 7%
HCT-15 [26]
  growth at 10 µM: 19%
SR [27]
  growth at 1 µM: 13%
SK-MEL-28
  growth at 0.01 µM: 87%
NCI-H226 [28]
  growth at 0.001 µM: 91%
SNB-75
  growth at 10 µM: -12%
ACHN
  growth at 0.001 µM: 100%

Source: ChEMBL document CHEMBL1157638, “Fluorescent epigenetic small molecule induces expression of the tumor suppressor ras-association domain family 1A and inhibits human prostate xenograft” (J Med Chem, 2010)
